{"source": "ChEMBL document CHEMBL4052590", "about": "“Anti-Osteoporotic Activity of Harpagoside by Upregulation of the BMP2 and Wnt Signaling Pathways in Osteoblasts and Suppression of Differentiation in Osteoclasts” (J Nat Prod, 2017)", "key": {"[1]": {"tested_on": "MC3T3-E1", "assay": "Antiosteoporotic activity in mouse MC3T3-E1 cells assessed as increase in alkaline phosphatase activity after 4 days using pNPP as substrate in presence of ascorbic acid and beta-glycerophosphate by colorimetric assay", "format": "functional, cell-based", "how_it_was_run": "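MC3T3-E1 cells (2 × 10^4 cells/mL) in osteogenic medium (400 μM ascorbic acid, 5 mM β-glycerophosphate) with or without compound for 4 days. Fixed in 70% ethanol, lysed in Tris/0.1% Triton X-100 pH 7.5. ALP read as p-NPP to p-nitrophenol at 405 nm; protein by Bradford.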"}, "[2]": {"tested_on": "MC3T3-E1", "assay": "Antiosteoporotic activity in mouse MC3T3-E1 cells assessed as formation of mineralized nodule after 14 days in presence of ascorbic acid and beta-glycerophosphate by Alizarin red S staining-based microscopic method", "format": "functional, cell-based", "how_it_was_run": "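MC3T3-E1 cells (2 × 10^4 cells/mL) in 400 μM ascorbic acid and 5 mM β-glycerophosphate, with or without compound, for 14 days. Fixed in 70% ethanol 30 min, stained 5 min with 2% Alizarin red S (pH 4.0), viewed by microscopy. Stain extracted with 10% cetylpyridinium chloride, A570 read.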"}, "[3]": {"tested_on": "MC3T3-E1", "assay": "Increase in OPG mRNA expression in mouse MC3T3-E1 cells up to 4 uM after 48 hrs in presence of ascorbic acid and beta-glycerophosphate by real-time PCR analysis", "format": "functional, cell-based", "how_it_was_run": "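MC3T3-E1 cells stimulated with 400 μM ascorbic acid and 5 mM β-glycerophosphate, with or without compound, 48 h. TRIzol RNA, real-time RT-PCR: 40 cycles of 95 °C 20 s, 56 °C 20 s, 72 °C 30 s. Ct of each transcript […] β-actin Ct, expressed relative to control samples.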"}, "[4]": {"tested_on": "MC3T3-E1", "assay": "Upregulation of OCN protein expression in mouse MC3T3-E1 cells up to 4 uM after 48 hrs in presence of ascorbic acid and beta-glycerophosphate by Western blot analysis", "format": "functional, cell-based"}, "[5]": {"organism": "Mus musculus", "assay": "Activation of Wnt signaling pathway in mouse MC3T3-E1 cells assessed as increase in Runx2 mRNA expression after 48 hrs in presence of ascorbic acid and beta-glycerophosphate by real-time PCR analysis", "format": "cell-based"}, "[6]": {"organism": "Mus musculus", "assay": "Activation of Wnt signaling pathway in mouse MC3T3-E1 cells assessed as increase in BMP2 protein expression up to 4 uM after 48 hrs in presence of ascorbic acid and beta-glycerophosphate by Western blot analysis", "format": "cell-based", "how_it_was_run": "(§1)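 MC3T3-E1 cells given 400 μM ascorbic acid plus 5 mM β-glycerophosphate, exposed to test compound or not for 48 h. Lysed in boiling SDS sample buffer, protein measured by BCA. 40−50 μg of lysate run on 8% or 10% SDS-PAGE and transferred to PVDF. Blocked in 5% milk, probed with primary antibodies for 3 h at room temperature or overnight at 4 °C, detected by ECL.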"}, "[7]": {"organism": "Mus musculus", "assay": "Activation of Wnt signaling pathway in mouse MC3T3-E1 cells assessed as increase in Runx2 protein expression up to 4 uM after 48 hrs in presence of ascorbic acid and beta-glycerophosphate by Western blot analysis", "format": "cell-based", "how_it_was_run": "as §1"}, "[8]": {"tested_on": "MC3T3-E1", "assay": "Downregulation of DKK1 protein expression in mouse MC3T3-E1 cells up to 4 uM after 48 hrs in presence of ascorbic acid and beta-glycerophosphate by Western blot analysis", "format": "functional, cell-based", "how_it_was_run": "as §1"}, "[9]": {"assay": "Cytotoxicity against mouse osteoclasts assessed as effect on cell survival up to 4 uM after 72 hrs by MTT assay", "format": "cell-based, Osteoclast", "conditions": "read-out: Survival"}, "[10]": {"tested_on": "Osteoclast", "assay": "Inhibition of RANKL/M-CSF-induced osteoclast differentiation in mouse bone marrow-derived osteoclasts assessed as downregulation of TRAP protein expression up to 4 uM after 48 hrs by Western blot analysis", "format": "functional, cell-based", "how_it_was_run": "(§2)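 Mouse bone marrow cells were taken from 4-week-old mice and primed 24 h in 30 ng/mL M-CSF. They were then given 100 ng/mL RANKL plus 30 ng/mL M-CSF, with or without compound, for 48 h. Lysates were made in boiling SDS buffer and quantified by BCA. 40–50 μg was run on SDS-PAGE and immunoblotted on PVDF with β-actin reference and ECL read-out.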"}, "[11]": {"tested_on": "Osteoclast", "assay": "Inhibition of RANKL/M-CSF-induced osteoclast differentiation in mouse bone marrow-derived osteoclasts assessed as downregulation of NFATc1 protein expression up to 4 uM after 48 hrs by Western blot analysis", "format": "functional, cell-based", "how_it_was_run": "as §2"}, "[12]": {"tested_on": "Osteoclast", "assay": "Inhibition of RANKL/M-CSF-induced osteoclast differentiation in mouse bone marrow-derived osteoclasts assessed as downregulation of c-Fos protein expression up to 4 uM after 48 hrs by Western blot analysis", "format": "functional, cell-based", "how_it_was_run": "as §2"}, "[13]": {"tested_on": "Mus musculus", "assay": "Anti-osteoporotic activity in po dosed OVX-induced bone loss ICR mouse model assessed as decrease in trabecular bone destruction in femur administered for 12 weeks by microcomputed tomography", "format": "functional, organism-based"}, "[14]": {"tested_on": "Mus musculus", "assay": "Effect on calcium level in serum of OVX-induced bone loss ICR mouse model at 2 mg/kg, po for 12 weeks by ELISA (reference value: 9.3 +/- 0.3 mg/dl)", "format": "functional"}, "[15]": {"tested_on": "Mus musculus", "assay": "Effect on calcium level in serum of OVX-induced bone loss ICR mouse model at 5 mg/kg, po for 12 weeks by ELISA (reference value: 9.3 +/- 0.3 mg/dl)", "format": "functional"}, "[16]": {"tested_on": "Mus musculus", "assay": "Effect on […] level in serum of OVX-induced bone loss ICR mouse model at 2 mg/kg, po for 12 weeks by ELISA (reference value: 8.2 +/- 0.4 mg/dl)", "format": "functional"}, "[17]": {"tested_on": "Mus musculus", "assay": "Effect on […] level in serum of OVX-induced bone loss ICR mouse model at 5 mg/kg, po for 12 weeks by ELISA (reference value: 8.2 +/- 0.4 mg/dl)", "format": "functional"}, "[18]": {"tested_on": "Mus musculus", "assay": "Effect on alkaline phosphatase activity in serum of OVX-induced bone loss ICR mouse model at 2 mg/kg, po for 12 weeks using p-NPP as substrate (reference value: 84.9 +/- 4.2 U/L)", "format": "functional"}, "[19]": {"tested_on": "Mus musculus", "assay": "Effect on alkaline phosphatase activity in serum of OVX-induced bone loss ICR mouse model at 5 mg/kg, po for 12 weeks using p-NPP as substrate (reference value: 84.9 +/- 4.2 U/L)", "format": "functional"}, "[20]": {"tested_on": "Mus musculus", "assay": "Effect on C-terminal telopeptide level in serum of OVX-induced bone loss ICR mouse model at 10 mg/kg, po for 12 weeks by ELISA (reference value: 95.7 +/- 3.8 ng/ml)", "format": "functional"}, "[21]": {"tested_on": "MC3T3-E1", "assay": "Upregulation of OPN protein expression in 2 days differentiated mouse MC3T3-E1 cells up to 4 uM after 48 hrs in presence of ascorbic acid and beta-glycerophosphate by Western blot analysis", "format": "functional, cell-based"}}, "note": "The source made the active and inactive calls. The rule behind the calls is not given here.", "data": [{"smiles": "C[C@]1(OC(=O)/C=C/c2ccccc2)C[C@@H](O)[C@]2(O)C=CO[C@@H](O[C@@H]3O[C@H](CO)[C@@H](O)[C@H](O)[C@H]3O)[C@@H]21", "note": "[HARPAGOSIDE]", "values": [{"measurement": "Activity", "setting": "[1]", "value": "Dose-dependent effect"}, {"measurement": "Activity", "setting": "[2]", "value": "Dose-dependent effect"}, {"measurement": "Activity", "setting": "[3]", "value": "Active"}, {"measurement": "Activity", "setting": "[4]", "value": "Active"}, {"measurement": "Activity", "setting": "[5]", "value": "Dose-dependent effect"}, {"measurement": "Activity", "setting": "[6]", "value": "Active"}, {"measurement": "Activity", "setting": "[7]", "value": "Active"}, {"measurement": "Activity", "setting": "[8]", "value": "Active"}, {"measurement": "viability at 72 h", "setting": "[9]", "value": "> 85", "unit": "%"}, {"measurement": "inhibition", "setting": "[10]", "value": "Active"}, {"measurement": "inhibition", "setting": "[11]", "value": "Active"}, {"measurement": "inhibition", "setting": "[12]", "value": "Active"}, {"measurement": "Activity", "setting": "[13]", "value": "Dose-dependent effect"}, {"measurement": "Activity", "setting": "[14]", "value": 9.3, "unit": "mg/dL"}, {"measurement": "Activity", "setting": "[15]", "value": 9.6, "unit": "mg/dL"}, {"measurement": "Activity", "setting": "[16]", "value": 7.9, "unit": "mg/dL"}, {"measurement": "Activity", "setting": "[17]", "value": 8, "unit": "mg/dL"}, {"measurement": "Activity", "setting": "[18]", "value": 78.5, "unit": "U/L"}, {"measurement": "Activity", "setting": "[19]", "value": 82.6, "unit": "U/L"}, {"measurement": "Activity", "setting": "[20]", "value": 80.7, "unit": "ng/mL"}, {"measurement": "Activity", "setting": "[21]", "value": "Dose-dependent effect"}]}]}
